Compound activity as filed in PubChem BioAssay.
core dimer inh = blocks dimerization of HCV core protein | 300,000 compounds, 0.33% hits | TR-FRET GST/Flag-core106 dimerization, 1536-well | AID 1899 | inhibition, % at 5 µM;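 active means inhibition above the mean of all tested compounds plus 3 SD, set per screening campaign, cut at about 45% in these data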
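Material: GST/Flag-tagged HCV core106 proteins. Incubation: 4 h, 22.5 °C incubation. Read-out basis: inhibition (%) from 671 over 617 nm ratio. Measured by: TR-FRET, excitation 340 nm, emission 617 and 671 nm.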
rCAG RNA binder = molecules binding r(CAG) RNA repeats; AID 651821; inhibition, % at 3 µM; 370,000 compounds, 1.3% hits; r(CAG) RNA repeat, TO-PRO-1 dye displacement fluorescence;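 active means inhibition above the plate cutoff, the mean of all test compounds on that plate plus 3 SD, cut at about 35% in these data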;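 further: 0% = DMSO alone and 100% = 100 µM mitoxantrone as full dye displacement; higher means more dye released from RNA so lower well fluorescence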
TAAR1 antag = antagonists of human TAAR1. 360,000 compounds, 1.5% hits. CHO RD-HGA16 TAAR1, Fluo-8 calcium fluorescence, antagonist. AID 624466. inhibition, % at 3 µM. Q96RJ0;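 active means inhibition above a per-plate cutoff, the mean inhibition of test compounds on that plate plus 3 SD, cut at about 49% in these data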;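 further: 0% = DMSO plus EC80 beta-PEA response and 100% = DMSO alone without agonist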
Target sequence (Q96RJ0 whole entry, looked up): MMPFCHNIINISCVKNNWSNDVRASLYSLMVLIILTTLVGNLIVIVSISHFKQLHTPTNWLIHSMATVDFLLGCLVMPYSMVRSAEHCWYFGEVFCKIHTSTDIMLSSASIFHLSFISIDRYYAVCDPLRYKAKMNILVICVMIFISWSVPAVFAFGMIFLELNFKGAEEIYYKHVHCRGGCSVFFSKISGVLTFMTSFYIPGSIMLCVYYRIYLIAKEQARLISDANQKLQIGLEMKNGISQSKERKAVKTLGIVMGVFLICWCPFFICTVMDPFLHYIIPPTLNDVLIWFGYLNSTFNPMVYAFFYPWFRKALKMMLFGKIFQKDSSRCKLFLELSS
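Assay system: RD-HGA16 CHO cells with stable hTAAR1 and Gα16 / Reagent: EC80 β-phenethylamine stimulus / Doses: 3 µM, single point / Timing: dye loading 75 min at 37 °C, then 30 min room temperature / Measured by: Fluo-8 intracellular calcium dye fluorescence, real-time kinetic reads / Controls: vehicle wells and EC80 agonist wells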
TAAR1 ag = human TAAR1 agonism | CHO RD-HGA16 TAAR1, Fluo-8 calcium fluorescence; vehicle wells 0%, saturating PEA agonist 100% | AID 624467 | Q96RJ0 | 360,000 compounds, 0.99% hits | activation, % at 3 µM;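 active means activation above the mean activation of all test compounds in the run plus 3 SD, cut at about 38% in these data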
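Assay system – CHO-derived RD-HGA16 cells with stable Gα16 and human TAAR1 · Compound dosing – one-point dosing at 3 µM (nominal) · Incubation – 17-24 h seeding, 75 min 37 °C dye, 30 min RT · Measured by – kinetic Fluo-8 calcium fluorescence · Control set – DMSO vehicle as 0%, PEA at EC100 as 100% · Repeats – single well for each compound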
NS3 helicase inh = inhibitors of Hepatitis C virus NS3 helicase; inhibition, % at 10.9 µM; 290,000 compounds, 0.56% hits; NS3 helicase DNA unwinding, Cy5 molecular beacon fluorescence;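 active means inhibition above the mean of all tested compounds plus 3 SD, set per campaign, cut at about 35% in these data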;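 further: 0% = DMSO wells and 100% = thioflavine S control wells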
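Test system: hepatitis C virus NS3 helicase domain fragment enzyme. Also added: annealed dual-labelled DNA beacon duplex, ATP-started. Timing: 60 min unwinding reaction at 25 °C after ATP addition. Technique: Cy5 fluorescence. Measure: % inhibition of unwinding.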
rCAG binder conf = r(CAG) RNA repeat binding, confirmation. shares compounds with rCAG RNA binder. TO-PRO-1 dye displacement fluorescence. inhibition, % at 3 µM. 4,300 compounds, 70% hits;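 active means inhibition above a per-plate cutoff, the mean inhibition of sample wells plus 3 SD, cut at about 35% in these data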;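 further: loss of TO-PRO-1 fluorescence as compound displaces dye from 1x1 AA loop RNA; 0% = DMSO only wells and 100% = 100 µM mitoxantrone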
dCAG dye counter = counter-screen for rCAG RNA binders: DNA CAG dye complex inhibitors. 4,300 compounds, 94% hits. d(CAG) DNA oligo TO-PRO-1 dye displacement, fluorescence. inhibition, % at 3 µM. shares compounds with rCAG RNA binder;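 active means inhibition above its plate's cutoff, the mean test-well inhibition plus 3 SD, cut at about 4.8% in these data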;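 further: 0% = DNA dye mix with DMSO and 100% = 100 µM mitoxantrone; hits displace the dye from DNA and so lower well fluorescence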
* = called active by the depositor; . = no result given. An excerpt weighted towards active compounds, which were near 3.7% of everything screened.

SMILES	core dimer inh	rCAG RNA binder	TAAR1 antag	TAAR1 ag	NS3 helicase inh	rCAG binder conf	dCAG dye counter
COc1ccc(CN2C(=O)CC(=O)NC2=S)cc1	4	38*	-2	-2	11	11	4
Cc1cccc(OCCn2cccc2/C=C2/C(=O)NC(=O)N(Cc3ccco3)C2=O)c1	4	35*	14	0	-5	11	7.7*
CN(C)c1ccc(/C=C/C=C/c2sc3ccccc3[n+]2C)cc1	-15	15	2	-1	30	.	.
COC(=O)C1C(O)C(C)C(O)C(C)/C=C\C=C(/C)C(=O)Nc2c(C)c(OC(C)=O)c3c(c2O)C(=O)C(C)=C2OCOC(=C23)/C(C)=C/C(C)(O)C(O)C(C)C1O (stereo not given)	-11	47*	-10	0	-1	24	6.5*
O=C(O)COc1ccc(Cl)cc1Cl	0	2	-8	1	.	.	.
Cc1ccccc1N1C(=O)NC(=O)/C(=C\c2ccc3c(c2)CCCN3Cc2ccccc2)C1=O	15	5	17	16	2	.	.
O=C1NC(=O)N(Cc2ccc(F)cc2)C(=O)/C1=C\c1ccc([N+](=O)[O-])s1	0	93*	-16	5	35	79*	40*
CN1C(=O)/C(=C/c2cccn2-c2ccc3ccccc3c2)C(=O)NC1=S	65*	63*	32	5	18	22	16*
C[C@]12CC[C@H](O)CC1=CC[C@@H]1[C@@H]2CC[C@]2(C)C(=O)CC[C@@H]12	1	-2	-21	7	.	.	.
O=C1CC(=O)N(Cc2ccccc2)C(=O)N1Cc1ccccc1	.	46*	-15	1	.	9	6.3*
Cc1cc(OCC(=O)N[C@@H](Cc2ccccc2)C(=O)O)c2c3c(c(=O)oc2c1)CCCC3	4	46*	19	0	8	37*	7.9*
Cc1ccc(N2Cc3ccccc3-n3nncc3C2)cc1	.	2	-16	0	.	.	.
Cn1cccc1/C=C1\C(=O)NC(=O)N(Cc2ccccc2Cl)C1=O	.	46*	4	8	23	10	4
O=c1[nH]c(=S)[nH]c(O)c1N=Nc1ccc(S(=O)(=O)N2CCc3ccccc32)cc1	32	64*	-30	13	4	49*	19*
O=[N+]([O-])c1cc(S(=O)(=O)c2ccc(O)c([N+](=O)[O-])c2)ccc1O	-9	38*	-28	1	31	22	7.7*
CCc1ccc(N2C(=O)NC(=O)/C(=C/c3cccn3CCOc3ccc(C)cc3)C2=O)cc1	3	10	1	13	29	.	.
Cc1ccccc1NC(=NCCCN1CC1)Nc1ccccc1C	.	5	-23	0	.	.	.
N=c1c2c(-c3ccccc3)c(-c3ccccc3)n(Cc3ccccc3)c2ncn1C1CCC(O)CC1 (stereo not given)	.	5	.	.	.	.	.
CCOC(=O)c1[nH]c2ccc(OC)cc2c1C(SCC(=O)O)c1ccc(C(F)(F)F)cc1 (stereo not given)	4	56*	-7	3	-42	51*	14*
O=c1[nH]c2ccccc2n1CCCN1CCC(n2c(=O)[nH]c3cc(Cl)ccc32)CC1	-173	3	-2	3	4	.	.
O=C(CN1C(=O)[C@@H](Cc2ccccc2)N=C(c2ccccc2)c2ccccc21)NC1CCCCC1	.	6	.	.	.	.	.
CCCCn1c(NS(=O)(=O)c2ccc(C)cc2)c(C(=O)OCC)c2nc3ccccc3nc21	14	36*	-17	-2	16	18	5.8*
O=c1[nH]c(=S)[nH]c(O)c1N=Nc1ccc(SC(F)F)cc1	-10	9	0	-1	1	.	.
COc1ccc(CN2C(=O)NC(=O)/C(=C/c3ccc([N+](=O)[O-])s3)C2=O)cc1	-2	94*	12	4	-20	94*	72*
CN(c1ccccc1)P(=O)(N1CC1)N1CC1	.	3	-6	1	.	.	.
